Only some compounds are listed: those with a hit (about 11% of all), similar ones and a draw of the others.
RORA act: activators of orphan receptor RORA, primary screen, cell-based, luminescence; CHO-K1 Gal4-RORA LBD luciferase reporter; percent increase over mock-subtracted basal signal; 1.5% of 65,000 active; activation, % at 10 µM; AID 560, 2006;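 active means activation above the mean of all tested compounds plus 3 SD, cut at about 49% in these data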;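 further: 0% = DMSO-treated RORA cells and 100% = added signal equal to DMSO minus mock-transfected cells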
Target sequence (P35398 whole entry, looked up, the tested form may be a part): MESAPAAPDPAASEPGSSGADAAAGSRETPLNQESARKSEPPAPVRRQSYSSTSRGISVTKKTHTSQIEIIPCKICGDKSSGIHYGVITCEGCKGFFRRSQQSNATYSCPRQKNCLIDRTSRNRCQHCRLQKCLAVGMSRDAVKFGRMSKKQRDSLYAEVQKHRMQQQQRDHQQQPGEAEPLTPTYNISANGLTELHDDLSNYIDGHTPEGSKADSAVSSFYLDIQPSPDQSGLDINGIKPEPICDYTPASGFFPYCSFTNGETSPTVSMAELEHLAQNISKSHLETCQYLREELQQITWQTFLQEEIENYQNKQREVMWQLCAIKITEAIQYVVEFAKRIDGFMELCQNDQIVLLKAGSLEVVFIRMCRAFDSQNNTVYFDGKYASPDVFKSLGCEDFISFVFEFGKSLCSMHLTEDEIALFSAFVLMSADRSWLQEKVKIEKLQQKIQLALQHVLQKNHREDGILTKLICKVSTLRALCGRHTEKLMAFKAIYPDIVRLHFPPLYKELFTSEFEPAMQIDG
M1 ag: M1 muscarinic receptor agonists, primary screen, CHO-M1 cells, Fluo-4 calcium, agonist mode | B-score at 10 µM | Fluo-4 calcium fluorescence; active compounds read high | 3% of 64,000 active | AID 626, 2007;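 active means fluorescence rise, raw or as B-score row- and column-corrected plate score, outside the 99.7% band of its plate's samples, either direction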
M1 antag: antagonists of rat M1 muscarinic receptor | Muscarinic acetylcholine receptor M1 (Rattus norvegicus), P08482 | CHO-M1 cells, Fluo-4 calcium, ACh EC80 antagonist mode; active compounds read low | B-score at 10 µM | 3.4% of 64,000 active | AID 628, 2007;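 active means calcium fluorescence response, raw or row-and-column corrected B-score, differing from the plate sample mean either way at a set confidence level, mostly lower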
D1 allo mod: D1 CRE-luciferase signal change, two-sided – cell-based, HEK293 D1, dopamine EC30, D1 allosteric modulator project, primary screen; dopamine EC30 potentiation; actives deviate in either direction; B-score at 10 µM; 5.9% of 58,000 active; AID 641, 2007;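 active means luminescence count or its row- and column-corrected plate score outside the 99.7% band of the plate's sample wells, on either side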
SF1 activator: activators of human SF-1, primary screen, cell-based, CHO-K1, Gal4-SF-1 LBD, luciferase luminescence; Steroidogenic factor 1 (Homo sapiens), Q13285; 1.9% of 65,000 active; activation, % at 10 µM; CHO-K1 Gal4-SF-1 LBD luciferase reporter; % increase over DMSO SF-1-specific signal; AID 522, 2006;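 active means activation above the mean activation of all tested compounds plus 3 SD, cut at about 50% in these data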
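Assay system: CHO-K1 cells co-transfected with Gal4 DBD–human SF-1 LBD, 5xGal4 luciferase reporter; doses: 10 µM only; incubation: 20 h compound exposure at 37 °C after 1 h cell settling; signal: luciferase light emission; evaluation: percent activation versus DMSO; repeats: one test per compound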
mHtt clearance: clearance of mutant huntingtin inclusions, primary screen, imaging, HeLa Exon1htt(103Q)mCFP, confocal imaging. 0.42% of 47,000 active. aggregate imaging; zero = plate's median compound well. AID 853, 2007. inhibition, % at 1.5 µM;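 active means inhibition of aggregate fluorescence above about 70%, also judged a hit by eye on the cell image, limit read from the data, passing the limit was not always enough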;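 further: cells exposed to compound for three days before fixation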
M1 antag confirm: rat M1 muscarinic receptor antagonists, confirmation, CHO cells, Fluo-4 calcium, duplicate | shares compounds with M1 antag | ACh EC80 antagonism; active compounds read low | calcium response (max-min fluorescence) at 10 µM | 43% of 1,700 active;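 active means calcium response below the same-plate mean of wells given acetylcholine alone at its 80%-effect dose, minus 3 SD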;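 further: raw fluorescence intensity difference in arbitrary instrument units and not normalized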
mGluR4 antag: human mGluR4 response to M1 antagonist hits, M1 allosteric modulator project, cell-based, antagonist mode, secondary assay 1 | fluorescence response (max-min) at 10 µM | CHO-mGluR4 calcium flux, Fluo-4 fluorescence, glutamate EC80; active compounds read low | shares compounds with M1 antag | AID 678, 2007 | 0.9% of 1,700 active;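 active means fluorescence response below the plate's average for near-maximal glutamate wells, less 3 SD of those wells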;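 further: raw unnormalized fluorescence span taken in the window right after glutamate addition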
* = called active by the depositor.

For Cn1c(=O)cc(SCC(=O)N2CCN(C3CCCCC3)CC2)c2ccccc21 the results were RORA act 0.7, M1 ag 1.21, M1 antag -2.82*, D1 allo mod -0.519, SF1 activator 2.2, M1 antag confirm 249* and mGluR4 antag 222.
Screening CCCS(=O)(=O)N1CCCC(C(=O)N2CCC(Cc3ccccc3)CC2)C1 (stereo unspecified) returned RORA act -5.9, M1 ag -0.389, M1 antag -5.2*, D1 allo mod -0.743, SF1 activator -2.5, M1 antag confirm 577 and mGluR4 antag 260.
Cc1cc(C(=O)N2CCN(C(c3ccccc3)c3ccccc3)CC2)on1 was read as RORA act -18.1, M1 ag -0.00288, M1 antag -1.35*, SF1 activator 7.5, M1 antag confirm 361* and mGluR4 antag 241.
For CCCNC(=O)Cc1c(O)c2ccccc2[nH]c1=O the results were mHtt clearance 46.6.
CCCS(=O)(=O)N1CCCC(C(=O)N2CCN(c3ccccn3)CC2)C1 (stereo unspecified) was read as RORA act 4.7, M1 ag 0.0381, M1 antag -2.57*, D1 allo mod 1.85, SF1 activator 2.5, mHtt clearance 12.6, M1 antag confirm 525 and mGluR4 antag 191.
Screening Cn1c(=O)c2cn(Cc3ccc(Cl)cc3)cc2n(C)c1=O returned RORA act -15.3, M1 ag 0.306, M1 antag 0.295, D1 allo mod 1.98, SF1 activator -4.0 and mHtt clearance -0.3.
O=C(CC12CC3CC(CC(C3)C1)C2)Nc1cccc2ncccc12 was read as mHtt clearance -14.1.
Screening CCOc1ccc(S(=O)(=O)N2CCc3ccccc3C2)cc1 returned RORA act -4.5, M1 ag -0.281, M1 antag -0.027, D1 allo mod 1.29, SF1 activator 1.7 and mHtt clearance -7.3.
`Cc1cc(NC(=O)CSc2nnc(C)c(=O)[nH]2)no1` gave RORA act -0.6, M1 ag 0.248, M1 antag -2.27*, D1 allo mod 0.0854, SF1 activator 2.1, M1 antag confirm 676 and mGluR4 antag 240.
For O=C(CSc1ccc2nnc(-c3cccnc3)n2n1)NCc1ccc2c(c1)OCO2 the results were RORA act -24.2, M1 ag 1.11, M1 antag 0.231, D1 allo mod -0.68, SF1 activator -6.6 and mHtt clearance 0.0.
COc1cccc(CNC(=O)CCn2c(=O)oc3ccccc32)c1 was read as RORA act 11.3, M1 ag -0.318, M1 antag -3.51*, D1 allo mod 0.186, SF1 activator -1.4, mHtt clearance -27.4, M1 antag confirm 538 and mGluR4 antag 253.
Screening CCN1CCN(C(=O)C2CCN(Cc3nc(-c4ccc(Cl)cc4)oc3C)CC2)CC1 returned RORA act 20.7, M1 ag 0.688, M1 antag 1.14, D1 allo mod -0.284 and SF1 activator 17.5.
CCn1c(=O)cc(SCC(=O)N2CCN(Cc3ccc4c(c3)OCO4)CC2)c2ccccc21 was read as RORA act -8.0, M1 ag 0.33, M1 antag -5.72*, D1 allo mod -0.771, SF1 activator 0.0, mHtt clearance -24.6, M1 antag confirm 432* and mGluR4 antag 236.
For Cc1cc(C)n(CC(O)CN2c3ccccc3Sc3ccccc32)n1 (stereo unspecified) the results were RORA act 6.7, M1 ag -1.12, M1 antag -0.906, D1 allo mod 0.382, SF1 activator -8.6 and mHtt clearance 15.0.
For C=C(C)C1CC=C(CN2CCC(C(=O)OCC)CC2)CC1 (stereo unspecified) the results were RORA act -8.6, M1 ag 4.18, M1 antag -3.73*, D1 allo mod -1.04, SF1 activator 14.1, M1 antag confirm 422* and mGluR4 antag 238.
For CC1CCN(CCc2nc3cc(NC(=O)Nc4ccccc4)ccc3n2C)CC1 the results were RORA act 36.9, M1 ag -1.11, M1 antag -10.2*, D1 allo mod -0.241, SF1 activator 13.4, mHtt clearance 12.2, M1 antag confirm 302* and mGluR4 antag 209.
For CCCCOc1ccc(NC2=NC3(CCCCC3)N=C(N)N2)cc1 the results were RORA act 12.4, M1 ag -0.829, M1 antag -2.31*, D1 allo mod -3.22, SF1 activator 11.4, M1 antag confirm 458 and mGluR4 antag 182.
Cc1noc(C)c1CSc1nc2ccccc2[nH]1 was read as RORA act -14.3, M1 ag 0.681, M1 antag -1.43*, D1 allo mod 0.00594, SF1 activator -8.5, mHtt clearance 13.5, M1 antag confirm 435* and mGluR4 antag 268.
COc1ccccc1N1CCN(C/C(O)=C(\C#N)c2nc(-c3ccccc3)cs2)CC1 was read as RORA act 2.6, M1 ag 0.00383, M1 antag 0.0442, D1 allo mod -0.349 and SF1 activator -1.1.
`COc1ccc(Cc2nc(-c3ccccn3)no2)cc1` gave mHtt clearance 34.1.
For CCCCN(C)C(=O)C1CCN(C/C(C)=C/c2ccccc2)CC1 the results were RORA act 3.6, M1 ag -0.598, M1 antag -4.01*, D1 allo mod -0.669, SF1 activator 16.0, M1 antag confirm 520* and mGluR4 antag 222.
O=C1C2C3CCCC3=C3CCCC3C2C(=O)N1c1ccccc1 (stereo unspecified) was read as RORA act -0.5, M1 ag -0.149, M1 antag -3.18*, D1 allo mod 0.577, SF1 activator -1.3, mHtt clearance 32.6, M1 antag confirm 321* and mGluR4 antag 195.
Screening Cn1c(CCN2CCN(c3ccccc3)CC2)nc2cc(NC(=O)c3ccco3)ccc21 returned RORA act 46.0, M1 ag 0.595, M1 antag -5.51*, D1 allo mod -2.53, SF1 activator 22.9, mHtt clearance 54.4, M1 antag confirm 125* and mGluR4 antag 203.

High-throughput results from PubChem BioAssay.
